Assays:
Rattus norvegicus [1] = test: Hypotensive activity in normotensive Wistar rat assessed as reduction of diastolic blood pressure at 0.625 mg/kg, iv after 30 mins; assay type: functional, Artery
Outline: (§1)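 Male normotensive Wistar rats were anaesthetised with thiopental 75 mg/kg ip. The right carotid artery was cannulated with heparinised saline for pressure recording. After 5 min of stabilisation, compound was injected into the tail vein at 1 mL/kg. Systolic and diastolic pressure were followed up to 60 min. Data are means ± SEM of 5–6 rats, analysed by one-way ANOVA.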

Rattus norvegicus [2] = test: Hypotensive activity in normotensive Wistar rat assessed as reduction of diastolic blood pressure at 0.16 mg/kg, iv after 60 mins; assay type: functional, Artery; outline: as §1
Rattus norvegicus [3] = test: Hypotensive activity in normotensive Wistar rat assessed as reduction of systolic blood pressure at 0.625 mg/kg, iv after 20 mins; assay type: functional, Artery
Outline: (§2)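 Male normotensive Wistar rats (170–350 g) anaesthetised with thiopental 75 mg/kg ip; right carotid artery cannulated with heparinised saline-filled polyethylene tubing for pressure recording. After a 5 min stabilisation, compound given into the caudal vein at 1 mL/kg. Systolic pressure is recorded at 0, 5, 10, 20, 30 and 60 min, and the data are reported as mean ± SEM of five to six animals, with one-way ANOVA.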

Rattus norvegicus [4] = test: Hypotensive activity in normotensive Wistar rat assessed as reduction of systolic blood pressure at 0.16 mg/kg, iv after 5 mins; assay type: functional, Artery; outline: as §2
Rattus norvegicus [5] = test: Hypotensive activity in normotensive Wistar rat assessed as reduction of diastolic blood pressure at 0.625 mg/kg, iv after 60 mins; assay type: functional, Artery; outline: as §1
Rattus norvegicus [6] = test: Hypotensive activity in normotensive Wistar rat assessed as reduction of systolic blood pressure at 0.625 mg/kg, iv after 10 mins; assay type: functional, Artery; outline: as §2
Rattus norvegicus [7] = test: Hypotensive activity in normotensive Wistar rat assessed as reduction of diastolic blood pressure at 0.625 mg/kg, iv after 20 mins; assay type: functional, Artery; outline: as §1
Rattus norvegicus [8] = test: Hypotensive activity in normotensive Wistar rat assessed as reduction of systolic blood pressure at 0.31 mg/kg, iv after 60 mins; assay type: functional, Artery; outline: as §2
Rattus norvegicus [9] = test: Hypotensive activity in normotensive Wistar rat assessed as reduction of systolic blood pressure at 0.16 mg/kg, iv after 30 mins; assay type: functional, Artery; outline: as §2
Rattus norvegicus [10] = test: Hypotensive activity in normotensive Wistar rat assessed as reduction of systolic blood pressure at 0.625 mg/kg, iv after 60 mins; assay type: functional, Artery; outline: as §2
Rattus norvegicus [11] = test: Hypotensive activity in normotensive Wistar rat assessed as reduction of diastolic blood pressure at 0.31 mg/kg, iv after 30 mins; assay type: functional, Artery; outline: as §1
Rattus norvegicus [12] = test: Hypotensive activity in normotensive Wistar rat assessed as reduction of systolic blood pressure at 0.31 mg/kg, iv after 5 mins; assay type: functional, Artery; outline: as §2
Rattus norvegicus [13] = test: Hypotensive activity in normotensive Wistar rat assessed as reduction of diastolic blood pressure at 0.31 mg/kg, iv after 60 mins; assay type: functional, Artery; outline: as §1
Rattus norvegicus [14] = test: Hypotensive activity in normotensive Wistar rat assessed as reduction of systolic blood pressure at 0.625 mg/kg, iv after 30 mins; assay type: functional, Artery; outline: as §2
Rattus norvegicus [15] = test: Hypotensive activity in normotensive Wistar rat assessed as reduction of diastolic blood pressure at 0.31 mg/kg, iv after 20 mins; assay type: functional, Artery; outline: as §1
Rattus norvegicus [16] = test: Hypotensive activity in normotensive Wistar rat assessed as reduction of systolic blood pressure at 0.31 mg/kg, iv after 20 mins; assay type: functional, Artery; outline: as §2
Rattus norvegicus [17] = test: Hypotensive activity in normotensive Wistar rat assessed as reduction of diastolic blood pressure at 0.625 mg/kg, iv after 10 mins; assay type: functional, Artery; outline: as §1
Rattus norvegicus [18] = test: Hypotensive activity in normotensive Wistar rat assessed as reduction of diastolic blood pressure at 0.16 mg/kg, iv after 20 mins; assay type: functional, Artery; outline: as §1
Rattus norvegicus [19] = test: Hypotensive activity in normotensive Wistar rat assessed as reduction of systolic blood pressure at 0.31 mg/kg, iv after 30 mins; assay type: functional, Artery; outline: as §2
Rattus norvegicus [20] = test: Hypotensive activity in normotensive Wistar rat assessed as reduction of diastolic blood pressure at 0.16 mg/kg, iv after 10 mins; assay type: functional, Artery; outline: as §1
Rattus norvegicus [21] = test: Hypotensive activity in normotensive Wistar rat assessed as reduction of diastolic blood pressure at 0.16 mg/kg, iv after 30 mins; assay type: functional, Artery; outline: as §1
Rattus norvegicus [22] = test: Hypotensive activity in normotensive Wistar rat assessed as reduction of systolic blood pressure at 0.16 mg/kg, iv after 60 mins; assay type: functional, Artery; outline: as §2
Rattus norvegicus [23] = test: Hypotensive activity in normotensive Wistar rat assessed as reduction of diastolic blood pressure at 0.31 mg/kg, iv after 10 mins; assay type: functional, Artery; outline: as §1
Rattus norvegicus [24] = test: Hypotensive activity in normotensive Wistar rat assessed as reduction of diastolic blood pressure at 1.25 mg/kg, iv after 20 mins; assay type: functional, Artery; outline: as §1
Rattus norvegicus [25] = test: Hypotensive activity in normotensive Wistar rat assessed as reduction of systolic blood pressure at 1.25 mg/kg, iv after 30 mins; assay type: functional, Artery; outline: as §2
Rattus norvegicus [26] = test: Hypotensive activity in normotensive Wistar rat assessed as reduction of diastolic blood pressure at 1.25 mg/kg, iv after 30 mins; assay type: functional, Artery; outline: as §1
Rattus norvegicus [27] = test: Hypotensive activity in normotensive Wistar rat assessed as reduction of systolic blood pressure at 1.25 mg/kg, iv after 10 mins; assay type: functional, Artery; outline: as §2
Rattus norvegicus [28] = test: Hypotensive activity in normotensive Wistar rat assessed as reduction of diastolic blood pressure at 1.25 mg/kg, iv after 60 mins; assay type: functional, Artery; outline: as §1
Rattus norvegicus [29] = test: Hypotensive activity in normotensive Wistar rat assessed as reduction of systolic blood pressure at 1.25 mg/kg, iv after 20 mins; assay type: functional, Artery; outline: as §2
Rattus norvegicus [30] = test: Cardiotoxicity in Wistar rat assessed as QRS interval at 10 mg/kg, iv after 15 mins by ECG analysis; assay type: toxicity, organism-based; parameters: dose 10 mg/kg, route intravenous; settings: in vivo, 0.25 h
Outline: (§3)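 Male normotensive Wistar rats, 170–350 g, six per group. Compound given iv at a constant volume of 1 mL/kg. ECG was recorded just before dosing and at 1, 5 and 15 min after. PQ, QRS and QT intervals and heart rate were read from the trace. Groups were compared by one-way ANOVA.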

Rattus norvegicus [31] = test: Cardiotoxicity in Wistar rat assessed as hear beats per min at 10 mg/kg, iv after 5 mins by ECG analysis; assay type: toxicity, organism-based; parameters: dose 10 mg/kg, route intravenous; settings: in vivo; outline: as §3
Rattus norvegicus [32] = test: Cardiotoxicity in Wistar rat assessed as PQ interval at 10 mg/kg, iv after 10 mins by ECG analysis; assay type: toxicity, organism-based; parameters: dose 10 mg/kg, route intravenous; settings: in vivo
Rattus norvegicus [33] = test: Cardiotoxicity in Wistar rat assessed as QRS interval at 10 mg/kg, iv after 5 mins by ECG analysis; assay type: toxicity, organism-based; parameters: dose 10 mg/kg, route intravenous; settings: in vivo; outline: as §3
Rattus norvegicus [34] = test: Cardiotoxicity in Wistar rat assessed as QT interval at 10 mg/kg, iv after 15 mins by ECG analysis; assay type: toxicity, organism-based; parameters: dose 10 mg/kg, route intravenous; settings: in vivo, 0.25 h; outline: as §3
Rattus norvegicus [35] = test: Cardiotoxicity in Wistar rat assessed as hear beats per min at 10 mg/kg, iv after 15 mins by ECG analysis; assay type: toxicity, organism-based; parameters: dose 10 mg/kg, route intravenous; settings: in vivo, 0.25 h; outline: as §3
Rattus norvegicus [36] = test: Cardiotoxicity in Wistar rat assessed as QRS interval at 10 mg/kg, iv after 10 mins by ECG analysis; assay type: toxicity, organism-based; parameters: dose 10 mg/kg, route intravenous; settings: in vivo
Rattus norvegicus [37] = test: Cardiotoxicity in Wistar rat assessed as PQ interval at 5 mg/kg, iv after 10 mins by ECG analysis; assay type: toxicity, organism-based; parameters: dose 5 mg/kg, route intravenous; settings: in vivo
Rattus norvegicus [38] = test: Cardiotoxicity in Wistar rat assessed as QT interval at 5 mg/kg, iv after 5 mins by ECG analysis; assay type: toxicity, organism-based; parameters: dose 5 mg/kg, route intravenous; settings: in vivo; outline: as §3
Rattus norvegicus [39] = test: Cardiotoxicity in Wistar rat assessed as PQ interval at 5 mg/kg, iv after 15 mins by ECG analysis; assay type: toxicity, organism-based; parameters: dose 5 mg/kg, route intravenous; settings: in vivo, 0.25 h; outline: as §3
Rattus norvegicus [40] = test: Cardiotoxicity in Wistar rat assessed as QRS interval at 5 mg/kg, iv after 10 mins by ECG analysis; assay type: toxicity, organism-based; parameters: dose 5 mg/kg, route intravenous; settings: in vivo

SMILES: COc1ccccc1N1CCN(CCCOc2cccc3c(=O)c4ccccc4oc23)CC1.Cl
- Activity (Rattus norvegicus [1]): 111.7 mmHg
- Activity (Rattus norvegicus [2]): 95.2 mmHg
- Activity (Rattus norvegicus [3]): 129.5 mmHg
- Activity (Rattus norvegicus [4]): 109.6 mmHg
- Activity (Rattus norvegicus [5]): 112 mmHg
- Activity (Rattus norvegicus [6]): 125.5 mmHg
- Activity (Rattus norvegicus [7]): 110.5 mmHg
- Activity (Rattus norvegicus [8]): 116 mmHg
- Activity (Rattus norvegicus [9]): 111.4 mmHg
- Activity (Rattus norvegicus [10]): 129.5 mmHg
- Activity (Rattus norvegicus [11]): 103.3 mmHg
- Activity (Rattus norvegicus [12]): 122 mmHg
- Activity (Rattus norvegicus [13]): 97.2 mmHg
- Activity (Rattus norvegicus [14]): 129.5 mmHg
- Activity (Rattus norvegicus [15]): 105.7 mmHg
- Activity (Rattus norvegicus [16]): 121 mmHg
- Activity (Rattus norvegicus [17]): 106.5 mmHg
- Activity (Rattus norvegicus [18]): 101 mmHg
- Activity (Rattus norvegicus [19]): 119.5 mmHg
- Activity (Rattus norvegicus [20]): 99.2 mmHg
- Activity (Rattus norvegicus [21]): 100 mmHg
- Activity (Rattus norvegicus [22]): 108.2 mmHg
- Activity (Rattus norvegicus [23]): 107.7 mmHg

SMILES: COc1ccccc1N1CCN(CC(COc2cccc3c(=O)c4ccccc4oc23)OC(C)=O)CC1.Cl (racemic)
- Activity (Rattus norvegicus [1]): 93.2 mmHg
- Activity (Rattus norvegicus [24]): 92.2 mmHg
- Activity (Rattus norvegicus [3]): 122.2 mmHg
- Activity (Rattus norvegicus [25]): 117.6 mmHg
- Activity (Rattus norvegicus [26]): 90.8 mmHg
- Activity (Rattus norvegicus [5]): 92 mmHg
- Activity (Rattus norvegicus [6]): 123.8 mmHg
- Activity (Rattus norvegicus [7]): 95.4 mmHg
- Activity (Rattus norvegicus [10]): 123.2 mmHg
- Activity (Rattus norvegicus [14]): 120.6 mmHg
- Activity (Rattus norvegicus [27]): 118.4 mmHg
- Activity (Rattus norvegicus [17]): 96.4 mmHg
- Activity (Rattus norvegicus [28]): 89.6 mmHg
- Activity (Rattus norvegicus [29]): 117 mmHg

SMILES: COc1ccccc1N1CCN(CC(O)COc2cccc3c(=O)c4ccccc4oc23)CC1.Cl (racemic)
- Activity (Rattus norvegicus [2]): 101.5 mmHg
- Activity (Rattus norvegicus [4]): 124 mmHg
- Activity (Rattus norvegicus [8]): 116 mmHg
- Activity (Rattus norvegicus [9]): 115.7 mmHg
- Activity (Rattus norvegicus [11]): 100.6 mmHg
- Activity (Rattus norvegicus [12]): 122.8 mmHg
- Activity (Rattus norvegicus [13]): 98.4 mmHg
- Activity (Rattus norvegicus [15]): 102 mmHg
- Activity (Rattus norvegicus [16]): 120.6 mmHg
- Activity (Rattus norvegicus [18]): 103.8 mmHg
- Activity (Rattus norvegicus [19]): 118.6 mmHg
- Activity (Rattus norvegicus [20]): 110.2 mmHg
- Activity (Rattus norvegicus [21]): 101.8 mmHg
- Activity (Rattus norvegicus [22]): 115.2 mmHg
- Activity (Rattus norvegicus [23]): 103 mmHg

SMILES: Cl.Cl.Cl.O=c1c2ccc(Cl)cc2oc2c(OCC(O)CN3CCN(CCOc4ccccc4)CC3)cccc12 (racemic)
- Activity (Rattus norvegicus [30]): 20.4 ms
- Activity (Rattus norvegicus [31]): 303.69 bpm
- Activity (Rattus norvegicus [32]): 33.6 ms
- Activity (Rattus norvegicus [33]): 18.8 ms
- Activity (Rattus norvegicus [24]): 97.4 mmHg
- Activity (Rattus norvegicus [25]): 113.2 mmHg
- Activity (Rattus norvegicus [26]): 100.6 mmHg
- Activity (Rattus norvegicus [34]): 53.2 ms
- Activity (Rattus norvegicus [27]): 115.2 mmHg
- Activity (Rattus norvegicus [35]): 283.41 bpm
- Activity (Rattus norvegicus [28]): 103.6 mmHg
- Activity (Rattus norvegicus [29]): 110.8 mmHg
- Activity (Rattus norvegicus [36]): 20.32 ms

SMILES: Cl.Cl.Cl.O=c1c2ccc(Cl)cc2oc2c(OCC(O)CN3CCN(C/C=C/c4ccccc4)CC3)cccc12 (racemic)
- Activity (Rattus norvegicus [37]): 46 ms
- Activity (Rattus norvegicus [38]): 73.6 ms
- Activity (Rattus norvegicus [39]): 45.2 ms
- Activity (Rattus norvegicus [40]): 20.2 ms

SMILES: Cl.Cl.Cl.O=c1c2ccc(Cl)cc2oc2c(OCC(O)CN3CCN(Cc4ccccc4)CC3)cccc12 (racemic)
- Activity (Rattus norvegicus [30]): 20.1 ms
- Activity (Rattus norvegicus [31]): 295.3 bpm
- Activity (Rattus norvegicus [32]): 41.1 ms
- Activity (Rattus norvegicus [33]): 19.2 ms
- Activity (Rattus norvegicus [34]): 78.8 ms
- Activity (Rattus norvegicus [35]): 268.8 bpm
- Activity (Rattus norvegicus [36]): 19.6 ms

SMILES: Cl.Cl.O=c1c2ccccc2oc2c(OCC(O)CN3CCN(C/C=C/c4ccccc4)CC3)cccc12 (racemic)
- Activity (Rattus norvegicus [37]): 41.7 ms
- Activity (Rattus norvegicus [38]): 76.4 ms
- Activity (Rattus norvegicus [39]): 41.7 ms
- Activity (Rattus norvegicus [40]): 23.5 ms

From ChEMBL document CHEMBL2311390, “Synthesis and preliminary evaluation of pharmacological properties of some piperazine derivatives of xanthone” (Bioorg Med Chem, 2013)
